In ChEMBL document CHEMBL1240400, “Comparative in vitro activities of nemonoxacin (TG-873870), a novel nonfluorinated quinolone, and other quinolones against clinical isolates” (2010):
In brackets after ≈: the same amount, converted by molar mass.

Key:
Type in all cases: functional
[1] = test system: Staphylococcus epidermidis; test: Antibacterial activity against methicillin resistant coagulase negative Staphylococcus epidermidis by broth dilution method
Staphylococcus aureus [2] = test: Antibacterial activity against ciprofloxacin and methicillin resistant Staphylococcus aureus by broth dilution method
Procedure, shortened: (§1)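 Clinical isolates tested by CLSI broth microdilution in panels holding serial twofold drug dilutions in cation-adjusted Mueller-Hinton broth. Final inoculum 5 × 10^5 CFU/ml was made from a 0.5 McFarland suspension. Plates were incubated overnight at 35°C in ambient air, and the MIC was read as the lowest concentration inhibiting growth. Quality control strains were included in each run.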

Staphylococcus aureus [3] = test: Antibacterial activity against ciprofloxacin susceptible and methicillin resistant Staphylococcus aureus by broth dilution method; procedure, shortened: as §1
Staphylococcus = test: Antibacterial activity against methicillin resistant coagulase negative Staphylococcus by broth dilution method
Staphylococcus aureus [4] = test: Antibacterial activity against methicillin susceptible Staphylococcus aureus by broth dilution method
Citrobacter freundii = test: Antibacterial activity against Citrobacter freundii by broth dilution method
Procedure, shortened: (§2)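 Broth microdilution per CLSI in panels spanning a dilution range of each agent. Cation-adjusted Mueller-Hinton broth, final inoculum 5 × 10^5 CFU/ml from a 0.5 McFarland suspension. Incubated overnight at 35°C in ambient air, with quality control strains in each run. MIC reported; values at or below the lowest concentration tested are given as that concentration.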

Acinetobacter baumannii = test: Antibacterial activity against Acinetobacter baumannii by broth dilution method; procedure, shortened: as §2
Klebsiella pneumoniae = test: Antibacterial activity against Klebsiella pneumoniae by broth dilution method; procedure, shortened: as §2
Proteus mirabilis = test: Antibacterial activity against Proteus mirabilis by broth dilution method
Haemophilus influenzae = test: Antibacterial activity against Haemophilus influenzae by broth dilution method
Procedure, shortened: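 Broth microdilution per CLSI using Haemophilus Test Medium broth, seeded from a 0.5 McFarland suspension. Incubated overnight at 35°C in ambient air, with quality control strains in each run. MIC read against a tested dilution range; values at the low limit are given as the lowest concentration.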

Enterobacter cloacae = test: Antibacterial activity against Enterobacter cloacae by broth dilution method
Pseudomonas aeruginosa = test: Antibacterial activity against Pseudomonas aeruginosa by broth dilution method
Escherichia coli [5] = test: Antibacterial activity against ciprofloxacin susceptible Escherichia coli by broth dilution method; procedure, shortened: as §2
Escherichia coli [6] = test: Antibacterial activity against ciprofloxacin resistant Escherichia coli by broth dilution method; procedure, shortened: as §1
Streptococcus pneumoniae [7] = test: Antibacterial activity against Levofloxacin susceptible Streptococcus pneumoniae by broth dilution method
Procedure, shortened: (§3)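 Streptococcus pneumoniae clinical isolates tested by CLSI broth microdilution. A 0.5 McFarland suspension was diluted into Mueller-Hinton broth with 3% lysed horse blood, then tested against serial drug dilutions. Plates were incubated overnight at 35°C in ambient air, and the MIC was read as the lowest inhibitory concentration. Quality control strains were included in each run.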

Streptococcus pyogenes = test: Antibacterial activity against Streptococcus pyogenes by broth dilution method
Procedure, shortened: (§4)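 Streptococci were tested by CLSI broth microdilution in Mueller-Hinton broth with 3% lysed horse blood, seeded from a 0.5 McFarland suspension. Incubated overnight at 35°C in ambient air, with quality control strains in each run. MIC taken over a per-agent dilution range.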

Streptococcus agalactiae = test: Antibacterial activity against Streptococcus agalactiae by broth dilution method; procedure, shortened: as §4
Streptococcus viridans = test: Antibacterial activity against Streptococcus viridans by broth dilution method; procedure, shortened: as §4
Streptococcus pneumoniae [8] = test: Antibacterial activity against Levofloxacin resistant Streptococcus pneumoniae by broth dilution method; procedure, shortened: as §3

SMILES | MIC50 [1] [µg/mL] | MIC90 [1] [µg/mL] | MIC50 (Staphylococcus aureus [2]) [µg/mL] | MIC90 (Staphylococcus aureus [2]) [µg/mL] | MIC50 (Citrobacter freundii) [µg/mL] | MIC90 (Citrobacter freundii) [µg/mL] | MIC50 (Acinetobacter baumannii) [µg/mL] | MIC90 (Acinetobacter baumannii) [µg/mL] | MIC50 (Klebsiella pneumoniae) [µg/mL] | MIC90 (Klebsiella pneumoniae) [µg/mL] | MIC50 (Proteus mirabilis) [µg/mL] | MIC90 (Proteus mirabilis) [µg/mL] | MIC50 (Haemophilus influenzae) [µg/mL] | MIC90 (Haemophilus influenzae) [µg/mL] | MIC50 (Enterobacter cloacae) [µg/mL] | MIC90 (Enterobacter cloacae) [µg/mL] | MIC50 (Pseudomonas aeruginosa) [µg/mL] | MIC90 (Pseudomonas aeruginosa) [µg/mL] | MIC50 (Escherichia coli [5]) [µg/mL] | MIC90 (Escherichia coli [5]) [µg/mL] | other results
Cc1onc(-c2ccccc2)c1C(=O)N[C@@H]1C(=O)N2[C@@H]1SC(C)(C)[C@@H]2C(=O)O [OXACILLIN] | > 8 | > 8 | > 8 | > 8 | – | – | – | – | – | – | – | – | – | – | – | – | – | – | – | – | MIC (Staphylococcus aureus [2]): > 8 µg/mL; MIC50 (Staphylococcus aureus [3]): > 8 µg/mL; MIC90 (Staphylococcus aureus [3]): > 8 µg/mL; MIC50 (Staphylococcus): > 8 µg/mL; MIC90 (Staphylococcus): > 8 µg/mL; MIC50 (Staphylococcus aureus [4]): 0.5 µg/mL (≈ 1.25 µM); MIC90 (Staphylococcus aureus [4]): 1 µg/mL (≈ 2.49 µM)
C[C@@H](O)[C@H]1C(=O)N2C(C(=O)O)=C(SCCNC=N)C[C@H]12 [IMIPENEM ANHYDROUS] | – | – | – | – | 1 (≈ 3.34 µM) | 2 (≈ 6.68 µM) | 2 (≈ 6.68 µM) | > 32 | 0.5 (≈ 1.67 µM) | 4 (≈ 13.4 µM) | 2 (≈ 6.68 µM) | 8 (≈ 26.7 µM) | 1 (≈ 3.34 µM) | 4 (≈ 13.4 µM) | 1 (≈ 3.34 µM) | 4 (≈ 13.4 µM) | – | – | – | – | –
CC(C)(O/N=C(\C(=O)N[C@@H]1C(=O)N2C(C(=O)[O-])=C(C[n+]3ccccc3)CS[C@H]12)c1csc(N)n1)C(=O)O [CEFTAZIDIME] | – | – | – | – | ≤ 1 | 64 (≈ 117 µM) | 64 (≈ 117 µM) | > 128 | 16 (≈ 29.3 µM) | > 128 | ≤ 1 | ≤ 1 | ≤ 1 | ≤ 1 | 128 (≈ 234 µM) | > 128 | 32 (≈ 58.5 µM) | > 128 | 1 (≈ 1.83 µM) | 16 (≈ 29.3 µM) | MIC (Haemophilus influenzae): ≤ 1 µg/mL; MIC (Escherichia coli [5]): 1 µg/mL (≈ 1.83 µM)
CCN1CCN(C(=O)N[C@@H](C(=O)N[C@@H]2C(=O)N3[C@@H]2SC(C)(C)[C@@H]3C(=O)O)c2ccccc2)C(=O)C1=O [PIPERACILLIN] | – | – | – | – | 16 (≈ 30.9 µM) | > 128 | > 128 | > 128 | > 128 | > 128 | 32 (≈ 61.8 µM) | > 128 | – | – | > 128 | > 128 | 128 (≈ 247 µM) | > 128 | > 128 | > 128 | MIC (Escherichia coli [6]): 2 µg/mL (≈ 3.86 µM); MIC90 (Escherichia coli [6]): 0.5 µg/mL (≈ 0.966 µM)
CO/N=C(\C(=O)N[C@@H]1C(=O)N2C(C(=O)[O-])=C(C[N+]3(C)CCCC3)CS[C@H]12)c1csc(N)n1 | – | – | – | – | ≤ 0.06 | > 8 | > 8 | > 8 | – | – | ≤ 0.06 | 8 (≈ 16.6 µM) | 0.25 (≈ 0.52 µM) | 0.5 (≈ 1.04 µM) | – | – | > 8 | > 8 | – | – | –
CO/N=C(\C(=O)N[C@@H]1C(=O)N2C(C(=O)O)=C(CSc3nc(=O)c(O)nn3C)CS[C@H]12)c1csc(N)n1 [CEFTRIAXONE] | > 8 | > 8 | > 8 | > 8 | 0.25 (≈ 0.451 µM) | > 8 | > 8 | > 8 | > 8 | > 8 | ≤ 0.03 | > 8 | ≤ 0.03 | ≤ 0.03 | > 8 | > 8 | > 8 | > 8 | 0.06 (≈ 0.108 µM) | > 8 | MIC (Pseudomonas aeruginosa): > 8 µg/mL; MIC50 (Streptococcus pneumoniae [7]): 1 µg/mL (≈ 1.8 µM); MIC90 (Streptococcus pneumoniae [7]): 2 µg/mL (≈ 3.61 µM); MIC (Streptococcus pyogenes): ≤ 0.06 µg/mL; MIC50 (Streptococcus pyogenes): ≤ 0.06 µg/mL; MIC90 (Streptococcus pyogenes): ≤ 0.06 µg/mL; MIC50 (Streptococcus agalactiae): ≤ 0.06 µg/mL; MIC90 (Streptococcus agalactiae): 0.12 µg/mL (≈ 0.216 µM); MIC50 (Staphylococcus aureus [3]): > 8 µg/mL; MIC90 (Staphylococcus aureus [3]): > 8 µg/mL; MIC50 (Streptococcus viridans): 0.25 µg/mL (≈ 0.451 µM); MIC90 (Streptococcus viridans): 0.5 µg/mL (≈ 0.902 µM); MIC50 (Staphylococcus): > 8 µg/mL; MIC90 (Staphylococcus): > 8 µg/mL; MIC50 (Escherichia coli [6]): > 8 µg/mL; MIC90 (Escherichia coli [6]): 64 µg/mL (≈ 115 µM); MIC50 (Streptococcus pneumoniae [8]): 1 µg/mL (≈ 1.8 µM); MIC90 (Streptococcus pneumoniae [8]): 2 µg/mL (≈ 3.61 µM); MIC50 (Staphylococcus aureus [4]): 4 µg/mL (≈ 7.21 µM); MIC90 (Staphylococcus aureus [4]): 4 µg/mL (≈ 7.21 µM)
